# AHR act – activates the human aryl hydrocarbon receptor. activation, % at 5 µM. AHR-responsive luciferase reporter cells, luminescence. 320,000 tested, 2.5% active; in the data active = activation above about 47%
# Target sequence (P35869 whole entry, looked up): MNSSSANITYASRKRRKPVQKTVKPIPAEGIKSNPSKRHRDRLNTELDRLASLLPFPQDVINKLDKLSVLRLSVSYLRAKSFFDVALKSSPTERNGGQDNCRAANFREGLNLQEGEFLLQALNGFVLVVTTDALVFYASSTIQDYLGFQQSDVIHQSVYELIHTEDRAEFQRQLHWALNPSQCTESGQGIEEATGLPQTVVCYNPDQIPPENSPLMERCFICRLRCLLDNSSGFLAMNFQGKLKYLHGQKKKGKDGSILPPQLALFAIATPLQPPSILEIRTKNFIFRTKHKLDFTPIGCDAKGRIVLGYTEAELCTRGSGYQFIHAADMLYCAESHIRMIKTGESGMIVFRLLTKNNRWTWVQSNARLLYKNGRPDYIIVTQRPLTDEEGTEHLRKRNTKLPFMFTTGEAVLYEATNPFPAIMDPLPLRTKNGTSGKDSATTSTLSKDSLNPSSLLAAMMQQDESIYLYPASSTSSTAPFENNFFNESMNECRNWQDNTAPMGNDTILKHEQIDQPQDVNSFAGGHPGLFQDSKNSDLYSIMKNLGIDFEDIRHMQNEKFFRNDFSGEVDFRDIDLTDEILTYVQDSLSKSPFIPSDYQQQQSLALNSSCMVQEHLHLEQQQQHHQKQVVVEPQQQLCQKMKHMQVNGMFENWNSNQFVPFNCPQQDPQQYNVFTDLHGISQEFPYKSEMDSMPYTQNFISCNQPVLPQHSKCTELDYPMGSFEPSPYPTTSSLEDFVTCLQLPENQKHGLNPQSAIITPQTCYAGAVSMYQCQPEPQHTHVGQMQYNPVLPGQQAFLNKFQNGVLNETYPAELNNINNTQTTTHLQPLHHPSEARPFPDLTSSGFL
# ABCB6 inh 2 – blocks the human ABCB6 transporter. 360,000 tested, 0.19% active. fluorescence ratio to DMSO, % at 10 µM. K562-ABCB6 porphyrin accumulation, flow cytometry, 1 h; hits give low values. AID 602162;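 active = fluorescence ratio to DMSO below 75%, the collection mean minus 3 SD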;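 note: signal is porphyrin accumulated inside mitochondria; lower ratio means ABCB6 inhibition with less porphyrin fluorescence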
# FXN GAA850 act – frataxin GAA850 promoter activation. HEK293 lucGAA850 FXN promoter luciferase reporter, 24 h; percent of 10 µM SAHA response. activation, % at 6 µM. 360,000 tested, 0.56% active. AID 540364;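 active = activation above the average of all compounds screened plus 3 SD, cutoff fixed separately per campaign, cut at about 7.5% in these data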
# STAT3 activator – activators of IL-6 induced STAT3 signaling | U3A cells, IL-6 STAT3-luciferase reporter, luminescence; 100% = signal with IL-6 EC80 alone | activation (% of control), % at 5.6 µM | 190,000 tested, 0.91% active | AID 871;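 active = activation above the screen-wide mean of compound activation plus 3 SD, cut at about 130% in these data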
#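 Material: STAT3-luciferase reporter U3A cells. Controls: IL-6-treated wells, 100% activation. Read-out: % activation versus median of IL-6-stimulated wells. Probe or stimulus: IL-6 stimulus at 33 ng/mL final. Timing: compound 1 h, then IL-6 6 h at 37 °C. Signal: reporter luminescence signal.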
# ABCB6 inh CP1 – inhibitors of human ABC transporter ABCB6; shares compounds with ABCB6 inh 2; K562-ABCB6 porphyrin accumulation, flow cytometry, 1 h; hits give low values; ratio response (% of DMSO), % at 10 µM; 700 tested, under 10 active; AID 602430;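 active = repeat-averaged ratio response below 75% of DMSO, the collection mean minus 3 SD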;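 note: median porphyrin fluorescence at 575 nm with 488 nm excitation from mitochondria; lower ratio means less porphyrin signal so ABCB6 inhibition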
# A number is an active result; . = inactive; / = not tested or not shown. This is a sample that favours compounds with a hit; in the whole collection about 3.3% have one here.
SMILES,AHR act,ABCB6 inh 2,FXN GAA850 act,STAT3 activator,ABCB6 inh CP1
CCOC(=O)C1CCN(S(=O)(=O)c2ccc(C(=O)OC)cc2)CC1,.,.,.,.,.
Cc1ccc(-c2cc(-c3ccc(F)cc3)n[nH]2)c(O)c1,/,.,.,/,/
Cc1ccc(/C(CSc2nccn2-c2ncc(C(F)(F)F)cc2Cl)=N\O)cc1,.,.,.,.,/
CCSc1nc2c(c(=O)n(C)c(=O)n2C)n1Cc1ccc(Cl)cc1,.,.,.,.,/
COc1ccc2oc(C(=O)c3ccccc3)c(N)c2c1,.,/,/,.,/
CC(=O)c1cccc(NC(=O)c2ccc(Br)o2)c1,.,.,.,.,/
CCOc1ccc(S(=O)(=O)N2CCN(C(=O)c3cc(S(=O)(=O)N4CCOCC4)ccc3C)CC2)cc1,/,68,.,/,.
Cc1ccc(C(=O)CN2C(=O)C(=O)N(Cc3ccccc3)C2=O)cc1,.,.,.,.,/
NS(=O)(=O)c1ccc(CCNC(=O)CCCNC(=O)c2ccc(Cl)cc2)cc1,.,67.0,.,/,.
O=C(CN1CCN(c2ccccn2)CC1)Nc1cccc(S(=O)(=O)N2CCCC2)c1,.,.,.,.,/
CCCCC(=O)N(C)c1c(CC)nc2c(OCCOc3ccccc3)cccn12,/,.,.,/,/
COc1ccc(-n2nc(C(=O)NCC(=O)NCC3CCCO3)c3ccccc3c2=O)cc1 (stereo not drawn),.,.,.,.,/
CCc1ccccc1NC(=O)c1cc(=O)c2ccccc2o1,.,67.0,.,.,.
Cc1ccc(S(=O)(=O)CC(=O)Nc2cc(C)on2)cc1,.,.,.,/,/
CCn1c(SCC(=O)n2c(C)c(C)c3ccccc32)nnc1-c1ccco1,.,73,.,.,.
Cn1c(SCC(=O)NC(=O)Nc2ccccc2)nnc1-c1ccncc1,.,.,.,/,/
C/C(=N\Nc1cccc2cccnc12)c1ccc(N)cc1,.,.,.,.,/
CCn1c(=N)n(CC(=O)c2cccc([N+](=O)[O-])c2)c2ccccc21,.,.,.,.,/
O=C(Nc1ccc2c(c1)CCC2)Nc1ccc(F)cc1F,.,.,.,/,/
Fc1ccc(C2c3cccn3CCN2C(=S)Nc2cccc(Br)c2)cc1 (stereo not drawn),.,.,.,.,/
CC(Sc1ccccc1)C(=O)N1CCN(S(=O)(=O)c2ccc(Cl)cc2)CC1 (stereo not drawn),.,.,.,/,/
CCn1cc([N+](=O)[O-])c(C(=O)Nc2ccn(Cc3ccccc3F)n2)n1,.,71.0,.,.,.
CC(C)c1ccc(OCC(=O)Nc2ccc(OC(F)(F)F)cc2)cc1,.,63.0,.,.,.
O=C(N/N=C\c1ccc(Oc2ccccc2)cc1)c1csnn1,.,.,.,.,/
CCOc1ccc(N2C(=O)Cc3ccccc3C2=O)cc1,.,73,.,/,.
SMILES,AHR act,ABCB6 inh 2,FXN GAA850 act,STAT3 activator,ABCB6 inh CP1
CCOc1ccc(NC(=O)c2cc3c(=O)n(C)c4ccccc4c3n2C)cc1,.,.,.,.,/
COc1cccc(-c2nc(NC(C)C)c3ccccc3n2)c1O,.,49.0,.,134.0,.
COc1ccc(C)cc1NC(=O)c1ccc(NS(=O)(=O)c2cccc3cccnc23)cc1,.,.,.,/,/
O=c1c2c3c(sc2n2cnnc2n1CCc1ccccc1)CCCC3,.,66.0,.,.,.
OC(c1ccc(F)cc1)c1nc(/C=C/c2ccccc2)cs1 (stereo not drawn),/,61,.,/,.
CCOC(=O)C1CCN(S(=O)(=O)c2ccc(NC(=O)OC)cc2)CC1,.,.,.,.,.
CC1(C(=O)NS(=O)(=O)c2cccs2)CCN1C(=O)C1(c2ccccc2)CCCC1 (stereo not drawn),/,72,.,/,.
Cc1cc(C)nc(Nc2n[nH]c(-c3ccccc3Cl)n2)n1,.,.,.,.,/
Cc1nc(N)sc1-c1csc(N(C)c2ccc(O)cc2)n1,.,.,.,.,/
COC(=O)[C@H](CCSC)NC(=O)Nc1ccc(C)c(C)c1,.,69,.,.,.
CCc1ccc(C(O)c2ncc(-c3ccccc3OC)[nH]2)cc1 (stereo not drawn),/,73,.,/,.
COc1cccc(N2CCN(C(=O)CC(C)(C)CC3=NS(=O)(=O)c4ccccc4N3)CC2)c1,.,14.0,.,/,.
CC1CCN(c2nc(-c3ccncc3)nc3ccccc23)CC1,.,.,.,.,/
O=C(Cn1cnc2scc(-c3ccc(Br)cc3)c2c1=O)N1CCOCC1,.,.,.,.,/
CCC(C(=O)Nc1ccc(C(=O)Nc2ccccc2C(=O)O)cc1)c1ccccc1 (stereo not drawn),/,.,.,/,/
CC(C)[C@@H]1Cc2[nH][nH]c(=O)c2[C@H](c2ccc(F)cc2)O1,/,.,/,/,/
CC(C)(C)c1ccc(Cn2nnc3c(=O)[nH]c(C4CCN(C(=O)c5ccco5)CC4)nc32)cc1,/,.,.,/,.
Cc1nc2c(C(=O)N3CCOCC3)cnn2c(C)c1Cc1ccc(Cl)cc1,.,.,.,.,.
O=C(NCc1ccccn1)C1CCCCC1,.,.,.,.,/
CC1(C)CC(=O)C=C(Nc2cc(-c3ccccc3)[nH]n2)C1,.,47,.,.,.
CC(NC(=O)COc1ccc(/C=N/NS(=O)(=O)c2ccccc2)cc1)c1ccccc1 (stereo not drawn),.,69.0,.,.,.
Cc1cc(C)c(Cc2c(C)nc3c(C(=O)NCc4ccco4)cnn3c2C)c(C)c1,.,.,.,.,.
O=C(CSc1nnc(-c2cccc(F)c2)o1)Nc1nncs1,.,.,.,.,/
CC1(C(=O)NS(=O)(=O)c2ccc(Cl)s2)CCN1C(=O)C1(c2ccc(Cl)cc2)CCC1 (stereo not drawn),/,.,.,/,.
O=C(CCCc1nc2ccccc2s1)Nc1nccs1,.,.,.,.,/
SMILES,AHR act,ABCB6 inh 2,FXN GAA850 act,STAT3 activator,ABCB6 inh CP1
Cc1nc2c(C(=O)N3CCOCC3)cnn2c(C)c1Cc1cccc(Cl)c1,.,/,/,.,.
COc1ccc(-n2nc(C(=O)NCC3CCCO3)c3ccccc3c2=O)cc1 (stereo not drawn),.,16.0,.,/,.
O=C(c1ccc(COc2ccc(Cl)cc2)o1)N1N=C(C(F)F)CC1(O)C(F)F (stereo not drawn),.,.,.,.,.
COc1ccc2c(c1OC)C(=O)N(c1ccc3c(c1)CCC3)C2=O,.,63,.,.,.
Cc1ccccc1N/N=C1\CCCNC1=O,.,.,.,.,/
CCN(CC(=O)Nc1cccc(F)c1)CC(=O)Nc1ccc2c(c1)OCCO2,/,.,.,/,/
CCc1nnc(NC(=O)CSc2nc3ccccc3o2)s1,.,.,.,.,/
CCOC(=O)C1CCN(S(=O)(=O)c2cc(Cl)c(C)cc2OC)CC1,.,.,.,.,.
COc1ccc(S(=O)(=O)Nc2c(NC3CCCCC3)c3ccccc3oc2=O)cc1,.,71,.,/,.
Cc1cc(O)c(C(C)C)cc1NC(=O)Cn1nc(C)c2ccccc2c1=O,.,74.0,.,.,.
